The source made the active and inactive calls. The calls are words filed in the database; no cut-off is given here.
Assays:
[1] = Stability in simulated gastric fluid assessed as pig pepsin-mediated proteolysis at 40 uM after 5 secs by RP-HPLC analysis; assay type: ADME, Sus scrofa; settings: isolated protein, 5 s
In short: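 Proteolysis quenched by transfer into 10× PBS, pH 7.4, giving 40 μM peptide. Analysed by analytical C18 RP-HPLC, 10–60% acetonitrile/0.1% TFA over 50 min. Intact peptide quantified by integrating its peak. Duplicate reactions run concurrently, standard deviation.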

[2] = biological target: T1, Parathyroid hormone/parathyroid hormone-related peptide receptor (Homo sapiens) (UniProt Q03431); assay: Agonist activity at human PTH1 receptor expressed in human GP2.3 cells assessed as induction of cAMP at 0.1 to 100 nM preincubated with protease activity quenched SGF up to 4 hrs followed by compound transfer to GP2.3 cells by luciferase reporter gene assay; assay type: functional, cell-based
T1 sequence (whole entry): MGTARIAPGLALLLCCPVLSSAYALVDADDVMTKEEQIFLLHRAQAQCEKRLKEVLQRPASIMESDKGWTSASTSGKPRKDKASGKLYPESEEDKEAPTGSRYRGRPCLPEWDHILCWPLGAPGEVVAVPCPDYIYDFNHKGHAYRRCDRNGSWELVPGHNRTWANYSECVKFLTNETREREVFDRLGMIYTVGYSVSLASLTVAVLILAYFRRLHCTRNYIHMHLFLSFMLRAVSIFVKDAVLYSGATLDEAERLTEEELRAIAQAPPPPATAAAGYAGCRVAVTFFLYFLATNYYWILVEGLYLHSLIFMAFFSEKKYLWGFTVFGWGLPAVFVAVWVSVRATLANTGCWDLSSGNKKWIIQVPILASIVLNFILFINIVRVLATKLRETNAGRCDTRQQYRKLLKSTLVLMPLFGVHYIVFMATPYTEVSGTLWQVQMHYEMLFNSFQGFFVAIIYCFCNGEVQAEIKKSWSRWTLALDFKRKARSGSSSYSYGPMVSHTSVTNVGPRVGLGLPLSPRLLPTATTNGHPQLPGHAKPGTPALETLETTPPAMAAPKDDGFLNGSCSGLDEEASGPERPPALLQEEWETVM
In short: (§1)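 Control samples: simulated gastric fluid neutralized with 10× PBS, or intestinal fluid mixed with acetonitrile/TFA quench solution, before adding peptide. Gastric controls held up to 4 h. Then diluted and tested on luciferin-loaded GP2.3 cells at 100−0.1 nM final, alongside freshly prepared peptide.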

[3] = Drug metabolism in Sprague-Dawley rat kidney homogenates assessed as protease mediated-drug degradation at 12 uM up to 15 mins by MALDI-TOF-MS analysis; assay type: ADME, tissue-based; settings: tissue homogenate
In short: (§2)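 Perfused female Sprague-Dawley kidney homogenate in 50 mM Tris-HCl pH 7.4, diluted to 2.5 mg protein/mL. Peptide spiked at 50 μg/mL (~12 μM) and incubated at 37 °C. Timed samples quenched with equal volume 1% TFA, centrifuged, dried, reconstituted in 0.1% formic acid, mixed with DHB matrix. Fragments identified by MALDI-TOF MS.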

[4] = Half life in Sprague-Dawley rat kidney homogenates at 12 uM by HPLC-MS analysis; assay type: ADME, tissue-based
In short: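 Kidney homogenate (2.5 mg protein/mL, pH 7.4 Tris) spiked with peptide at 50 μg/mL (~12 μM), 37 °C, sampled 0−120 min. […] C18 UHPLC–Orbitrap MS quantified via y32 ion area ratio against calibration standards. Exponential decay fit, mean ± SD of two replicates.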

[5] = biological target: T1, Parathyroid hormone/parathyroid hormone-related peptide receptor (Homo sapiens); assay: Agonist activity at human PTH1 receptor expressed in human GP2.3 cells assessed as induction of cAMP at 0.1 to 100 nM preincubated with protease activity quenched SIF followed by compound transfer to GP2.3 cells by luciferase reporter gene assay; assay type: functional, cell-based; in short: as §1
[6] = biological target: T1, Parathyroid hormone/parathyroid hormone-related peptide receptor (Homo sapiens); assay: Agonist activity at extracellular domain truncate human PTH1 receptor expressed in GD5 cells assessed as induction of cAMP after 12 to 20 mins by luciferase reporter gene assay; assay type: functional, cell-based
In short: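 HEK293-derived lines stably expressing Glosensor cAMP reporter plus full-length human PTHR1 (GP2.3) or ECD-truncated PTHR1 (GD5). Confluent monolayers preincubated at room temperature in CO2-independent medium with 0.5 mM D-luciferin until baseline stable (30 min), then varied agonist concentrations added. Maximal luminescence (12−20 min) used for sigmoidal variable-slope fits.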

Mus musculus = assay: In vivo induction of excessive bloodstream calcium concentration in CD1 mouse at 20 nmol/kg, sc after 2 hrs by Ca2+/pH analyzer; assay type: organism-based
In short: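 Female CD1 mice (9−12 weeks), n = 5, given 20 nmol/kg subcutaneously in 10 mM citrate/150 mM NaCl/0.05% Tween-80, pH 5.0. Tail vein blood taken before and at times after dosing. Ca2+ measured by Ca2+/pH analyzer. One-way ANOVA with Dunnett's test vs vehicle. Mean ± SEM.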

[7] = Drug metabolism in Sprague-Dawley rat kidney homogenates assessed as protease-mediated metabolite formation at 12 uM after 5 mins by MALDI-TOF-MS analysis; assay type: ADME, tissue-based; settings: tissue homogenate; in short: as §2
[8] = biological target: T1, Parathyroid hormone/parathyroid hormone-related peptide receptor (Homo sapiens); assay: Agonist activity at human PTH1 receptor expressed in human GP2.3 cells assessed as induction of cAMP at 0.1 to 100 nM preincubated with SGF for 5 secs followed by compound transfer to GP2.3 cells by luciferase reporter gene assay; assay type: functional, cell-based
In short: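 Quenched at set times with 10× PBS, diluted into CO2-independent medium, serially 1:10, then added to confluent GP2.3 cells (HEK293, hPTHR1 plus Glosensor cAMP reporter) preloaded 30 min with 0.5 mM D-luciferin. Final 100–0.1 nM. Luminescence read; two technical replicates; variable-slope sigmoidal fit.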

[9] = Drug metabolism in Sprague-Dawley rat kidney homogenates assessed as protease mediated-drug degradation at 12 uM up to 5 mins by MALDI-TOF-MS analysis; assay type: ADME, tissue-based; settings: tissue homogenate; in short: as §2
[10] = biological target: T1, Parathyroid hormone/parathyroid hormone-related peptide receptor (Homo sapiens); assay: Displacement of [125I]-PTH(1 to 34 residues) from R0 state of human PTHR1 expressed in African green monkey COS7 cell membranes incubated for >1 hr in presence of GTPgammaS by gamma radiation method
[11] = biological target: T1, Parathyroid hormone/parathyroid hormone-related peptide receptor (Homo sapiens); assay: Agonist activity at human PTH1 receptor expressed in human GP2.3 cells assessed as induction of cAMP at 0.1 to 100 nM preincubated with SIF for 10 mins followed by compound transfer to GP2.3 cells by luciferase reporter gene assay; assay type: functional, cell-based
In short: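 Simulated intestinal fluid containing pancreatin, pH 6.8, prepared fresh and kept at 37 °C. Peptide incubated in it as for gastric fluid. Quenched 1:1 with 50% acetonitrile/1% TFA. Quenched samples serially diluted in CO2-independent medium and applied to luciferin-preloaded GP2.3 cells at 100−0.1 nM final. Luminescence read. Two technical replicates.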

SMILES: CC[C@H](C)[C@H](NC(=O)[C@H](CCC(=O)O)NC(=O)[C@H](CO)NC(=O)[C@@H](NC(=O)[C@@H](N)CO)C(C)C)C(=O)N[C@@H](CCC(N)=O)C(=O)N[C@@H](CC(C)C)C(=O)N[C@@H](CCSC)C(=O)N[C@@H](Cc1cnc[nH]1)C(=O)N[C@@H](CC(N)=O)C(=O)N[C@@H](CC(C)C)C(=O)NCC(=O)N[C@@H](CCCCN)C(=O)N[C@@H](Cc1cnc[nH]1)C(=O)N[C@@H](CC(C)C)C(=O)N[C@@H](CC(N)=O)C(=O)N[C@@H](CO)C(=O)N[C@@H](CCSC)C(=O)N[C@@H](CCC(=O)O)C(=O)N[C@@H](CCCNC(=N)N)C(=O)N[C@H](C(=O)N[C@@H](CCC(=O)O)C(=O)N[C@@H](Cc1c[nH]c2ccccc12)C(=O)N[C@@H](CC(C)C)C(=O)N[C@@H](CCCNC(=N)N)C(=O)N[C@@H](CCCCN)C(=O)N[C@@H](CCCCN)C(=O)N[C@@H](CC(C)C)C(=O)N[C@@H](CCC(N)=O)C(=O)N[C@@H](CC(=O)O)C(=O)N[C@H](C(=O)N[C@@H](Cc1cnc[nH]1)C(=O)N[C@@H](CC(N)=O)C(=O)N[C@@H](Cc1ccccc1)C(N)=O)C(C)C)C(C)C
- Stability [1]: Unstable
- Activity [2]: Active
- Drug metabolism [3]: Metabolite_Detected
- half-life at 12 µM [4]: 1.9 min
- Activity [5]: Active
- Activity [6]: Active
- Activity (Mus musculus): Non-Toxic
- Drug metabolism [7]: Metabolite_Detected
- Activity [8]: inactive
- Drug metabolism [9]: Metabolite_Detected
- inhibition [10]: Active
- Activity [11]: inactive

Reference: ChEMBL document CHEMBL4024754, “Development of Potent, Protease-Resistant Agonists of the Parathyroid Hormone Receptor with Broad β Residue Distribution” (J Med Chem, 2017)
